The values that follow come from ChEMBL document CHEMBL1641573, “3-[(Imidazolidin-2-yl)imino]indazole ligands with selectivity for the α(2)-adrenoceptor compared to the imidazoline I(1) receptor” (Bioorg Med Chem, 2011).

pEC50, pIC50: −log10 of the molar value.

As a reminder, the Ki is a measure of affinity in units of concentration, obtained from inhibition or displacement. Low values mean a stronger hold on the target, high ones a looser hold on the target. In general, pIC50 refers to the IC50 on a negative log10 scale, so that one unit is a factor of ten. What is called pEC50 is −log10 of the EC50, conventionally taken in molar units.

Test [1] deals with T1, Adrenergic receptor alpha-1 (Rattus norvegicus, UniProt P15823+P23944+P43140).
T1 sequence (P15823 whole entry): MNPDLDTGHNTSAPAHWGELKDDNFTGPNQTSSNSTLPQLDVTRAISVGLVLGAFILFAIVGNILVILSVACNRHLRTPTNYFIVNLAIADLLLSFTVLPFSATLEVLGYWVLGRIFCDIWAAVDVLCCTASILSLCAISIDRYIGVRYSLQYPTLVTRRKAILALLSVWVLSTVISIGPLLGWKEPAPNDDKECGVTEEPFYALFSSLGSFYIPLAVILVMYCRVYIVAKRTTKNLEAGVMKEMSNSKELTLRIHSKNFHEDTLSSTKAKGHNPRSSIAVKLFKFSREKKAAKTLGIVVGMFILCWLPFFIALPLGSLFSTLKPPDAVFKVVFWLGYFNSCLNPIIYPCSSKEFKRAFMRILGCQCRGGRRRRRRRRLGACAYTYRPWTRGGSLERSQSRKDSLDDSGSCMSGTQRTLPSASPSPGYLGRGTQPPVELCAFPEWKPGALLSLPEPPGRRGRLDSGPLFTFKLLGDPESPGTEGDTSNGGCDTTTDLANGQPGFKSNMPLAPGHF
T1 sequence (P23944 whole entry): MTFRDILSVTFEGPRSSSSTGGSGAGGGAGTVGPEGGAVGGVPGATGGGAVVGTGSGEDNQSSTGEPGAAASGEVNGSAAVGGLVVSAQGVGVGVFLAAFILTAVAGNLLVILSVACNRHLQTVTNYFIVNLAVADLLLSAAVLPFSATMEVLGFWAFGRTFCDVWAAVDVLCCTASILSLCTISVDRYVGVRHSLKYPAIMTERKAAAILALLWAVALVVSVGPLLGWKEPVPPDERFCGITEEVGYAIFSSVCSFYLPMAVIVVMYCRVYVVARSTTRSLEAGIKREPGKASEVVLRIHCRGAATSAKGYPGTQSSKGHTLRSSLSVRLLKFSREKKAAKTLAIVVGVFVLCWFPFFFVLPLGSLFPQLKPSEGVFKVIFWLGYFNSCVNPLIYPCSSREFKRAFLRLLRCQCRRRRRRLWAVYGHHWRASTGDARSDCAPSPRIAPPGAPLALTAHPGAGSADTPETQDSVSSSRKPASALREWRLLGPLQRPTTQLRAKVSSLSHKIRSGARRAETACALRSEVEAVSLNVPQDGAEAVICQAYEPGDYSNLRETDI
T1 sequence (P43140 whole entry): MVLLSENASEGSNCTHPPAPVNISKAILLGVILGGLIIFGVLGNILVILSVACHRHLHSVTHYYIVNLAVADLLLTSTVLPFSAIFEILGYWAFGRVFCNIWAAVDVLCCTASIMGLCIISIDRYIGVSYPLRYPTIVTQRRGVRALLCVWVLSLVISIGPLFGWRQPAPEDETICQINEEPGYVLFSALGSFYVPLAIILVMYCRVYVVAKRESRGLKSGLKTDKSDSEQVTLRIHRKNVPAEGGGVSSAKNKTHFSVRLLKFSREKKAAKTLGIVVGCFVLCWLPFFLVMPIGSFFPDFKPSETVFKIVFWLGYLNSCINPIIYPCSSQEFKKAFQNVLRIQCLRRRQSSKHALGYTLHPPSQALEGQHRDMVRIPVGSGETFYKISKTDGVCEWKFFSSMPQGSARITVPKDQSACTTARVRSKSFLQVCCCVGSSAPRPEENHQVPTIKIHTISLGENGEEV
The test is described as follows: Displacement of [3H]prazosin from alpha1 adrenergic receptor in Sprague-Dawley rat brain membrane after 45 mins by liquid scintillation counting. It counts as cell membranes. In outline: (§1)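 Crude P2 brain membranes from male Sprague–Dawley rats (0.2–0.3 mg protein) incubated with 11 concentrations (0.01 nM–100 µM) and 1 nM of [3H]2BFI (I2), [3H]prazosin (α1) or [3H]RX821002 (α2), at room temperature in triplicate. Non-specific binding: BU224, phenylephrine or rauwolscine. Filtration, scintillation counting, Ki by Cheng–Prusoff from 3–4 experiments.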
(In general: Displacement assays read how much labelled ligand stays bound in the presence of the test substance.)

A further test has as its target Nischarin (Rattus norvegicus, UniProt Q4G017). The test is described as follows: Displacement of [3H]clonidine from imidazoline I1 receptor in Sprague-Dawley rat kidney membrane after 45 mins by liquid scintillation counting. It is filed as cell membranes. A digest of the protocol:
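Specific binding defined by 10 µM rilmenidine. 11 test concentrations, 50 mM Tris-HCl pH 7.4, room temperature 45 min. Filtration through PEI-soaked glass-fibre filters, scintillation counting, IC50 by curve fitting.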

The target of test [2] is T2, Adrenergic receptor alpha-2 (Rattus norvegicus, UniProt P22086+P19328+P22909).
T2 sequence (P22086 whole entry): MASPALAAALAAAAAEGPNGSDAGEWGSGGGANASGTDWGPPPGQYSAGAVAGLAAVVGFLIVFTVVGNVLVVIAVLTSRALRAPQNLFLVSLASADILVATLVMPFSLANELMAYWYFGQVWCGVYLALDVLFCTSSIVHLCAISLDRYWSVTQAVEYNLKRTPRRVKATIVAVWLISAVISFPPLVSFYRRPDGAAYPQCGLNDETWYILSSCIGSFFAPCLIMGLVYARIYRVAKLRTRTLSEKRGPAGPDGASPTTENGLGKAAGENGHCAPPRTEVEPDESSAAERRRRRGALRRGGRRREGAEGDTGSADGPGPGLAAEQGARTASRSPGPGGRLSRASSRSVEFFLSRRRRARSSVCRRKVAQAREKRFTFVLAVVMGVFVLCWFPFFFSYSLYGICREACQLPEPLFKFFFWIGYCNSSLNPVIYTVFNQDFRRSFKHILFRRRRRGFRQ
T2 sequence (P19328 whole entry): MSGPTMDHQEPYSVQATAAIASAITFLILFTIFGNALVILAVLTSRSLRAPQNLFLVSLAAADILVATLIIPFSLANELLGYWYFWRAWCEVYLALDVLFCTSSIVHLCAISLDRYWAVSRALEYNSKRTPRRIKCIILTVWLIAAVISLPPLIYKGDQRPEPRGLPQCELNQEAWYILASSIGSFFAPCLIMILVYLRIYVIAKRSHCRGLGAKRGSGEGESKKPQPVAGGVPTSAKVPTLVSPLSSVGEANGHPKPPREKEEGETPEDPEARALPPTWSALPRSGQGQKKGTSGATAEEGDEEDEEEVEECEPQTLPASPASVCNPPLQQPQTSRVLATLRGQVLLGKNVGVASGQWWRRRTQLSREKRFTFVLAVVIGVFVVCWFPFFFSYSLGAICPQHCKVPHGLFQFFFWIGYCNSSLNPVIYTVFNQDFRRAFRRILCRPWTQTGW
T2 sequence (P22909 whole entry): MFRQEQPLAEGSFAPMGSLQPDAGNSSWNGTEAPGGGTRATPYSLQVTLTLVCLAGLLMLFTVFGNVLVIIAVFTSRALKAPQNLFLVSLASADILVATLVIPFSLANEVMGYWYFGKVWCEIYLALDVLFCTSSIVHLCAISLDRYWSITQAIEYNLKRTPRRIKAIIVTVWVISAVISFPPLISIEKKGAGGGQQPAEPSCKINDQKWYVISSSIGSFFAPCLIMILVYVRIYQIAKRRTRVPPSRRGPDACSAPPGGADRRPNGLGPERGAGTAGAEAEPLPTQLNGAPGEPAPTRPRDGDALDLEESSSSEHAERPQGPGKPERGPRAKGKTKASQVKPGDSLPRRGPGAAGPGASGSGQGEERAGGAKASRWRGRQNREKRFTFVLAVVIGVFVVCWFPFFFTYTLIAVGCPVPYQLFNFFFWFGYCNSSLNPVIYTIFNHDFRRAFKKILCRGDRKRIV
Description: Displacement of [3H]RX821002 from alpha2 adrenergic receptor in Sprague-Dawley rat brain membrane after 45 mins by liquid scintillation counting. It is filed as cell membranes. A digest of the protocol: as §1

For a further test, the species on record is Rattus norvegicus. The test is described as follows: Selectivity ratio of IC50 for imidazoline I1 receptor in Sprague-Dawley rat kidney membrane to Ki for alpha2 adrenergic receptor in Sprague-Dawley rat brain membrane. It is filed as cell membranes.
The target in test [3] is T3, Alpha-2A adrenergic receptor (Homo sapiens) (UniProt P08913).
T3 sequence (whole entry): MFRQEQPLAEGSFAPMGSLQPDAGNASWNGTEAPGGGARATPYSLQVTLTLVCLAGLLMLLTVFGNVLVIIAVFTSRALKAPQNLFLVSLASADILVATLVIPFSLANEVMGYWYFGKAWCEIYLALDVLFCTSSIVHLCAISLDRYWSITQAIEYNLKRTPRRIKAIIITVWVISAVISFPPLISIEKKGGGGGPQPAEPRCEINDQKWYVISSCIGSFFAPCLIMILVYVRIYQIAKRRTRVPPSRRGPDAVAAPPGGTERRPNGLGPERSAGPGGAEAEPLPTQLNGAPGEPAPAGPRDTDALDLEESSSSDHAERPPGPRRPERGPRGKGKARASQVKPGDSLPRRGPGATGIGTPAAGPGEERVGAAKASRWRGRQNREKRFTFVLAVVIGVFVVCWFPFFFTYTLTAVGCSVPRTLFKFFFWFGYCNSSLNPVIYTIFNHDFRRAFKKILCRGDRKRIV
The test is described as follows: Agonist activity at human recombinant alpha2A adrenergic receptor expressed in CHO cells assessed as induction of [35S]GTPgammaS binding after 60 mins by scintillation counting relative to noradrenaline. It counts as functional, cell-based. A digest of the protocol:
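Membranes from CHO-K1 cells expressing human α2A-adrenoceptor, in Tris buffer pH 7.4 with 10 µM GDP, 5 mM MgCl2 and 150 mM NaCl; 5 µg protein preincubated with agonist 30 min at 37 °C, then 0.1 nM [35S]GTPγS for 60 min at 37 °C. Filtration and scintillation counting, duplicates, at least three repeats. Curve fit gave EC50 and intrinsic activity as % of noradrenaline.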

Test [4] concerns the target T4, Alpha-2A adrenergic receptor (Homo sapiens, UniProt P08913).
T4 sequence (P08913 whole entry): T3 sequence (whole entry)
The test is described as follows: Agonist activity at human recombinant alpha2A adrenergic receptor expressed in CHO cells assessed as induction of [35S]GTPgammaS binding after 60 mins by scintillation counting. It counts as functional, cell-based. A digest of the protocol: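 Membranes from CHO-K1 cells expressing human α2A-adrenoceptor, in Tris buffer pH 7.4 with 10 µM GDP, 5 mM MgCl2 and 150 mM NaCl; 5 µg protein preincubated with agonist 30 min at 37 °C, then 0.1 nM [35S]GTPγS for 60 min at 37 °C. Filtration and scintillation counting, duplicates, at least three repeats.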
Background: GTPγS is a poorly hydrolysed GTP analogue; its binding reports G protein activation.

Sequence of Nischarin (Q4G017 whole entry): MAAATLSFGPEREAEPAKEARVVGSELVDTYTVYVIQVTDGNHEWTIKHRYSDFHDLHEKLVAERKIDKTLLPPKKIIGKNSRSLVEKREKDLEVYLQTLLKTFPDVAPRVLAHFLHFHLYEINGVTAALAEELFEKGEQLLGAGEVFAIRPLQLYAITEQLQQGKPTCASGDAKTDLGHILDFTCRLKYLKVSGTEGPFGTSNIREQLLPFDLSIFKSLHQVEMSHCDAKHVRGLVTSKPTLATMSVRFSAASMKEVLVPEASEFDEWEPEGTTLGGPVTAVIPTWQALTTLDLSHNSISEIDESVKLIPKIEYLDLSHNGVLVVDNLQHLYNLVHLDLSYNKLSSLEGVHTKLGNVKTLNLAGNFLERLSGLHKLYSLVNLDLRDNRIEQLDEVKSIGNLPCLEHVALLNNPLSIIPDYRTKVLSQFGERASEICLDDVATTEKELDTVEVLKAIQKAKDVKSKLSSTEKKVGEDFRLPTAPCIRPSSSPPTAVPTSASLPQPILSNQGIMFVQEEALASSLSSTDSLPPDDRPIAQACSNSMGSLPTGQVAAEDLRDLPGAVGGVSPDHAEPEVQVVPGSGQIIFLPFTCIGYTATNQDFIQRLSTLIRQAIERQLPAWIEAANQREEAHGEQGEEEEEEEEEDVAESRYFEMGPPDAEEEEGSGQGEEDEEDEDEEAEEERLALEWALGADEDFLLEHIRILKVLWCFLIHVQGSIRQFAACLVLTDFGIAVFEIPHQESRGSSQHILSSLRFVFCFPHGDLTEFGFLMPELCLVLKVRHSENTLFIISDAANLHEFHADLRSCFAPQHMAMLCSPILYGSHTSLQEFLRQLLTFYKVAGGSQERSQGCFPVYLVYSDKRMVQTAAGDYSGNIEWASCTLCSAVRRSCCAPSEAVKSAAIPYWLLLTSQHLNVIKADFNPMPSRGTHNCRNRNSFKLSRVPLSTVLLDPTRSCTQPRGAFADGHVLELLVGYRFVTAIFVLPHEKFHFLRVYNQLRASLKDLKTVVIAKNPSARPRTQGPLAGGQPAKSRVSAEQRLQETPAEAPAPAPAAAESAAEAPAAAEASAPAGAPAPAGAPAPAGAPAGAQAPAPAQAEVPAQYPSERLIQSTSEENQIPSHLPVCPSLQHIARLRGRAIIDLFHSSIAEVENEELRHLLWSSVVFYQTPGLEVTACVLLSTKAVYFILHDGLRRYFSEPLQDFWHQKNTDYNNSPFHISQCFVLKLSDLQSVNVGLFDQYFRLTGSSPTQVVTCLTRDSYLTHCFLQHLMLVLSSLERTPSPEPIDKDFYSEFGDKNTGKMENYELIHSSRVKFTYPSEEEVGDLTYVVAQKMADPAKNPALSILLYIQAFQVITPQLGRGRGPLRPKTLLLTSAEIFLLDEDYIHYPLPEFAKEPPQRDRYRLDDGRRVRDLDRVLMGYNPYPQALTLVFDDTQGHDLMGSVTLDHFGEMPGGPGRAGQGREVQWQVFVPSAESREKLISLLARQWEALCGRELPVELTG

On to `Cc1ccc2c(N=C3NCCN3)n[nH]c2c1.Cl`, for which the Ki is 508 nM in test [1] and 176 nM in test [2]. This compound gave a pIC50 at Nischarin of 4.78. Further, the Ratio in the test filed under Rattus norvegicus turned out to be 94.3.

As to `Cc1cccc2cnn(N=C3NCCN3)c12`, in test [3], the Intrinsic activity worked out at 32%. Moreover, the pEC50 in test [4] was 7.43.

On to `Clc1cccc2c1cnn2N=C1NCCN1`, for which the Intrinsic activity in test [3] is 62%. The pEC50 in test [4] was 6.74.

For `Clc1cccc2cnn(N=C3NCCN3)c12`, the Intrinsic activity in test [3] is 48%. Moreover, the negative logarithm of the EC50 (pEC50) in test [4] is 7.82.

On to `Cl.Clc1ccc2c(N=C3NCCN3)n[nH]c2c1`, for which the Ki stood at 386 nM in test [1] and 502 nM in test [2]. Also, the pIC50 at Nischarin is 5.70. In addition, in the test filed under Rattus norvegicus, the Ratio is 4.

For `Cl.c1ccc2c(N=C3NCCN3)n[nH]c2c1`, the Intrinsic activity in test [3] is 55%. Further, in test [4], the pEC50 was 7.09. For the same compound, the pIC50 at Nischarin is 5.49. Besides, in test [2], the Ki was 39.4 nM. Also, the Ratio in the test filed under Rattus norvegicus amounted to 82.

Regarding `Cl.Clc1ccc2[nH]nc(N=C3NCCN3)c2c1`, the Ki was 121 nM in test [1] and 10600 nM in test [2]. For the same compound, the pIC50 on Nischarin is less than 4.00. For the same compound, in the test filed under Rattus norvegicus, the Ratio was greater than 9.4.

As to `COc1ccc2[nH]nc(N=C3NCCN3)c2c1.Cl`, the values for the Ki in test [1] and in test [2] were 244 nM and 1460 nM, respectively. On Nischarin, the pIC50 is less than 4.00. In addition, the Ratio in the test listed under Rattus norvegicus is greater than 68.

With `Cc1ccc2[nH]nc(N=C3NCCN3)c2c1.Cl`, the Ki in test [1] was found to be 29000 nM; in test [2], 11400 nM. Also, the pIC50 on Nischarin is 4.67. Besides, in the test listed under Rattus norvegicus, the Ratio came out at 2.

For `c1ccc2c(c1)cnn2N=C1NCCN1` [MARSANIDINE], the Intrinsic activity in test [3] is 18%. Also, in test [4], the pEC50 was 6.80.

As for `COc1cccc2[nH]nc(N=C3NCCN3)c12.Cl`, the values for the Ki in test [1] and in test [2] were 196 nM and 748 nM, respectively. This compound showed a pIC50 at Nischarin of 4.59. Moreover, the Ratio in the test filed under Rattus norvegicus was found to be 34.

For `Brc1cccc2[nH]nc(N=C3NCCN3)c12.Cl`, the Ki in test [1] was 984 nM; in test [2], 6420 nM. The compound further showed a pIC50 on Nischarin of 5.12. In addition, the Ratio in the test listed under Rattus norvegicus was determined as 1.

For `Cc1cccc([C@H](C)c2c[nH]cn2)c1C`, in test [3], the Intrinsic activity turned out to be 60%.
